Measured values pooled from the literature.
Protocols differ between the studies behind these lines.
FLT3: Receptor-type tyrosine-protein kinase FLT3 (FLT3, Homo sapiens, UniProt P36888)
Tmem97: Sigma intracellular receptor 2 (Tmem97, Rattus norvegicus, UniProt Q5U3Y7)
F2 trypsin-like site: Prothrombin, trypsin-like site (F2, Bos taurus, UniProt P00735)
MTNR1A: Melatonin receptor type 1A (MTNR1A, Homo sapiens, UniProt P48039)
CYP51: Sterol 14-alpha demethylase (CYP51, Trypanosoma cruzi, UniProt Q7Z1V1)
HTR2C: 5-hydroxytryptamine receptor 2C (HTR2C, Homo sapiens, UniProt P28335)

c1ccc(N2CCCC(Nc3nccc(NC4CCCCC4)n3)C2)cc1 (stereo not shown)  IC50 (FLT3; enzyme activity, inhibitor): 3.26 µM
O=C(NCCN1CCCCC1)c1ccc(OCCF)c(Br)c1  Ki (Tmem97; ligand displacement, radioligand; cell membranes): 0.0428 µM
O=C(O)CNC(=O)C(=O)O  Kd (Glutamate dehydrogenase 1, mitochondrial (GLUD1, Bos taurus, UniProt P00366); binding, NMR): 10000 µM
CC(C)(C)[C@H](NC(=O)[C@H](CCCNC(=N)N)NC(=O)Cc1ccc(CN)cc1)C(=O)N[C@@H](CCONC(=N)N)C(=O)NCc1ccc(C(=N)N)cc1  Ki (F2 trypsin-like site; enzyme activity, inhibitor; pH 8): 13 µM
CN(Cc1ccsc1)c1ccnc(Cl)c1  EC50 (MTNR1A; cAMP, agonist, luciferase): 2.66 µM
Cc1ccc(C(=O)Nc2ccc(Oc3cc4cnn(C)c4cc3-c3cn[nH]c3)c(F)c2)c(=O)n1-c1ccc(F)cc1  Kd (Tyrosine-protein kinase receptor Tie-1 (TIE1, Homo sapiens, UniProt P35590); binding, competition with immobilised ligand): 0.0009 µM
COc1cccc(-c2cccc(Nc3nccc(NC(C)C)n3)c2)c1  IC50 (FLT3; enzyme activity, inhibitor): 6.97 µM
Cc1cnc(-c2ccc(-c3ccc(NC(=O)Nc4c(F)cc(F)cc4F)cc3F)c3c2C(=O)NC3)[nH]1  Kd (Aurora kinase C (AURKC, Homo sapiens, UniProt Q9UQB9); binding, competition with immobilised ligand): 0.0011 µM
c1cncc(C2CCCC(Nc3nccc(NC4CCCCC4)n3)C2)c1 (stereo not shown)  IC50 (FLT3; enzyme activity, inhibitor): > 23 µM
COc1cc2c(CCNC(C)=O)c[nH]c2cc1I  EC50 (MTNR1A; β-arrestin recruitment, agonist): 0.00525 µM
O=C(Nc1ccc(Sc2ccc([N+](=O)[O-])cc2)cc1)O[C@@H](Cn1ccnc1)c1ccc(Cl)cc1  Kd (CYP51; binding): 0.715 µM
CCCCN1CCN(C2CCCCC2)CC1  Ki (Tmem97; ligand displacement, radioligand; cell membranes): 0.0652 µM
COc1cc2c(cc1OC)CN(CCCCn1ccc3c(OC)cccc31)C2  Ki (Tmem97; ligand displacement, radioligand; cell membranes): 0.0063 µM
CCOC(=O)c1nc(N(C)CCc2cnccn2)ccc1Br  EC50 (MTNR1A; cAMP, agonist, luciferase): 0.0294 µM
CCC(=O)NC1Cc2ccccc2C(c2ccccc2)C1 (stereo not shown)  EC50 (MTNR1A; cAMP, agonist, TR-FRET): 0.282 µM
Nc1nc(NCc2ccc(Oc3ccccc3)cc2)nc(-c2c(F)cccc2CO)n1  Ki (MTNR1A; cell-free assay, radioligand): 5.9 µM
COc1ccc2c(c1)N(Cc1cccc3[nH]ccc13)CCO2  EC50 (MTNR1A; cAMP, agonist, luciferase): 0.0208 µM
O=C(NCCN1CCCCC1)c1cc(Br)ccc1O  Ki (Tmem97; ligand displacement, radioligand; cell membranes): > 10 µM
COc1cc2c(CCNC(C)=O)c(I)[nH]c2cc1[N+](=O)[O-]  EC50 (MTNR1A; GTPγS binding, agonist, radiometric; cell membranes): 0.0209 µM
COc1cccc2c1CCN(C(=O)c1cncn1C)C2  EC50 (MTNR1A; cAMP, agonist, luciferase): 0.0227 µM
CC(C)(C)[C@H](NC(=O)[C@H](CCONC(=N)N)NC(=O)Cc1ccc(CN)cc1)C(=O)N[C@@H](CCONC(=N)N)C(=O)NCc1ccc(C(=N)N)cc1  Ki (F2 trypsin-like site; enzyme activity, inhibitor; pH 8): 25 µM
COc1ccc2c(c1)C(CNC(N)=O)Cc1ccccc1C2 (stereo not shown)  EC50 (MTNR1A; GTPγS binding, agonist, radiometric; cell membranes): 0.0282 µM
COC(=O)c1sc(N(C)Cc2ccc(OC)c(O)c2)nc1Cl  EC50 (MTNR1A; cAMP, agonist, luciferase): 0.0145 µM
O=C(NCCc1cccc2ccccc12)C1CCC1  EC50 (MTNR1A; cAMP, agonist, TR-FRET): 1.66 µM
OC[C@@]12C[C@@H]1[C@@H](n1cnc3c(N[C@H](C4CCC4)C4CC4)nc(I)nc31)[C@H](O)[C@@H]2O  Kb (HTR2C; calcium signal, antagonist): 0.288 µM
COc1ccc2[nH]cc(CCNC(C)=O)c2c1I  EC50 (MTNR1A; GTPγS binding, agonist, radiometric; cell membranes): 0.112 µM
CC(C)(C)[C@H](NC(=O)[C@H](CCONC(=N)N)NC(=O)Cc1ccc(CN)cc1)C(=O)N[C@@H](CCCCN)C(=O)NCc1ccc(C(=N)N)cc1  Ki (F2 trypsin-like site; enzyme activity, inhibitor; pH 8): 10 µM
COC(=O)c1cc(Cn2ccc(C(C)=O)n2)c(C)s1  EC50 (MTNR1A; cAMP, agonist, luciferase): 0.0749 µM
COc1ccc2ncn(CCNC(C)=O)c2c1  EC50 (MTNR1A; β-arrestin recruitment, agonist): 0.871 µM
CC(C)c1ccc(NC(=O)O[C@@H](Cn2ccnc2)c2ccc(F)cc2)cc1  Kd (CYP51; binding): 0.083 µM
COC(=O)c1cc(CSc2nnc(C3CC3)[nH]2)cs1  EC50 (MTNR1A; cAMP, agonist, luciferase): 0.00757 µM
Cc1cc(Nc2cc3ncccc3c(N[C@@H]3C[C@H]4CC[C@@H](C3)N4CCC#N)n2)n[nH]1  Kd (Aurora kinase A (AURKA, Homo sapiens, UniProt O14965); binding, competition with immobilised ligand): 0.066 µM
O=C(O[C@@H](Cn1ccnc1)c1ccccc1)c1ccc(-c2ccccc2)cc1  Kd (CYP51; binding): 0.087 µM
COC(=O)[C@H](C)Nc1ccnc(Nc2cccc(-c3cccnc3)c2)n1  IC50 (FLT3; enzyme activity, inhibitor): > 22 µM
CCc1nc2cc(OCCCCN3CCC(c4cccc(Cl)c4Cl)CC3)ccc2s1  Ki (HTR2C; cell-free assay, radioligand): 0.21 µM
Fc1ccc(Nc2nccc(NC3CCCCC3)n2)cc1  IC50 (FLT3; enzyme activity, inhibitor): 3.3 µM
O=C(NCCCn1ccnc1)O[C@H](Cn1ccnc1)c1ccc(F)cc1  Kd (CYP51; binding): 0.6 µM
CC(C)Nc1ccnc(Nc2ccc(-c3ccccc3)cc2)n1  IC50 (FLT3; enzyme activity, inhibitor): 15 µM
COc1ccc2c(c1)N(Cc1cc(=O)c(OC)co1)CCO2  EC50 (MTNR1A; cAMP, agonist, luciferase): 0.00056 µM
COCC(C)Nc1ccnc(Nc2cccc(-c3cccnc3)c2)n1 (stereo not shown)  IC50 (FLT3; enzyme activity, inhibitor): < 0.006 µM
Cc1cc2nc3c(=O)[nH]c(=O)nc-3n(C[C@H](O)[C@H](O)[C@H](O)COP(=O)(O)OP(=O)(O)OC[C@H]3O[C@@H](n4cnc5c(N)ncnc54)[C@H](O)[C@@H]3O)c2cc1C  Kd (BMP-2-inducible protein kinase (BMP2K, Homo sapiens, UniProt Q9NSY1); binding; lysate): 0.031 µM
c1cc(Nc2nccc(NC3CCCCC3)n2)cc(C2CC2)c1  IC50 (FLT3; enzyme activity, inhibitor): 2.59 µM
CCCN1CCN(c2ccc(-c3cncc(Cl)c3N3CCC4(CCNC4=O)CC3)cc2)CC1  Kd (Myotonin-protein kinase (DMPK, Homo sapiens, UniProt Q09013); cell-free assay; lysate): 18.4 µM
